Data reported in ChEMBL document CHEMBL1123546, “Inhibition of cyclic nucleotide phosphodiesterases from pig coronary artery by benzo-separated analogues of 3-isobutyl-1-methylxanthine” (J Med Chem, 1986).

Tests used:
Phosphodiesterase 1 = Phosphodiesterase 1 (Homo sapiens, UniProt P54750+Q01064+Q14123); test: Inhibition of Calmodulin Sensitive Phosphodiesterase 1 from pig coronary artery; assay type: tissue-based, Sus scrofa; conditions: target entry is the homologue from another species
Method in brief: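 Media plus intima of porcine coronary artery homogenized in 20 mM Tris-HCl pH 7.5, 2 mM Mg(OAc)2, 1 mM DTT. The soluble fraction was resolved on DEAE-cellulose and peak I was pooled. Assay used 1 μM cGMP with calcium + calmodulin, 30 °C for 30 min, at 10-20% hydrolysis. Analogues were tested at 1-100 μM with 3% final Me2SO. I50 was taken as the concentration giving 50% inhibition of hydrolysis.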

[1] = target: cGMP-dependent 3',5'-cyclic phosphodiesterase (Homo sapiens, UniProt O00408); test: Inhibition of Phosphodiesterase 2 from pig coronary artery; assay type: tissue-based, Sus scrofa; conditions: target entry is the homologue from another species; read-out: I50
Sequence of cGMP-dependent 3',5'-cyclic phosphodiesterase (O00408 whole entry): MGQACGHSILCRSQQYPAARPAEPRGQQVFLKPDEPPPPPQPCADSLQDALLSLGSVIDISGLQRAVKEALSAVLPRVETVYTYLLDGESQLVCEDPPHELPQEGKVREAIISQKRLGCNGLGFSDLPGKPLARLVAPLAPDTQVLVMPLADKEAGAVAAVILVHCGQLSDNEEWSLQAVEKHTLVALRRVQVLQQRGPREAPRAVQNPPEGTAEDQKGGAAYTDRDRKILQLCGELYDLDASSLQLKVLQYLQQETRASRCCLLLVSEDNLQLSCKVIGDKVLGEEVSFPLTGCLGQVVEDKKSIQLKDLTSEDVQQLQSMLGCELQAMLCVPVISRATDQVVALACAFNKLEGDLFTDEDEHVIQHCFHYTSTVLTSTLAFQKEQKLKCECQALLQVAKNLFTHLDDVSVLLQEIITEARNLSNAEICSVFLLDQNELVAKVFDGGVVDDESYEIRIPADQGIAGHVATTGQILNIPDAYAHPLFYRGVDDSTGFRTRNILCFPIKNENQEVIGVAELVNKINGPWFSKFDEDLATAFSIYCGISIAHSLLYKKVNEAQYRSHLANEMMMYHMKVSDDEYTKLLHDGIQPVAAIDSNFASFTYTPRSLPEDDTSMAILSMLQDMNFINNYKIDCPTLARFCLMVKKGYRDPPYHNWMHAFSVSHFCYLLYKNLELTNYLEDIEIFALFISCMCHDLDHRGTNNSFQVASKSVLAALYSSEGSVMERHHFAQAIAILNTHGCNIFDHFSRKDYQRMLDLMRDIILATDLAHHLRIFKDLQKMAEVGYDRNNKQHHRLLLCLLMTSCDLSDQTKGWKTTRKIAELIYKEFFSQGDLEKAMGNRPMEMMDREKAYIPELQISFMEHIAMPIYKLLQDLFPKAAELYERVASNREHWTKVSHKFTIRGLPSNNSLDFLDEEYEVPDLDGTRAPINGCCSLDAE
Method in brief: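 Pooled peak II was the enzyme source, taken from DEAE-cellulose fractionation of soluble porcine coronary media plus intima homogenate (20 mM Tris-HCl pH 7.5, 2 mM Mg(OAc)2, 1 mM DTT). Hydrolysis of 1 μM cAMP ran at 30 °C for 30 min, with enzyme dilution set for 10-20% hydrolysis. Analogues were tested at 1-100 μM in 3% final Me2SO. I50 was the concentration giving 50% inhibition.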

Compound	I50 (Phosphodiesterase 1) [µM]	IC50 [1] [µM]
CC(C)Cn1c(=O)n(C)c(=O)c2nc[nH]c21 [ISOBUTYLMETHYLXANTHINE]	6.3	15
CC(C)Cn1c(=O)n(C)c(=O)c2[nH]c(C(C)(C)C)nc21	1.8	58
CC(C)CCn1c(=O)c2c3nc[nH]c3ccc2n(CC(C)C)c1=O	> 25	19
Cc1nc2c([nH]1)c(=O)n(C)c(=O)n2CC(C)C	1.9	68
CC(C)Cn1c(=O)n(C)c(=O)c2cc3c(cc21)ncn3Cc1ccccc1	1.2	14
CC(C)CCn1c(=O)c2cc3nc[nH]c3cc2n(CC(C)C)c1=O	> 25	20
COCc1nc2c([nH]1)c(=O)n(C)c(=O)n2CC(C)C	5.2	212
CC(C)Cn1c(=O)n(C)c(=O)c2cc3ncn(Cc4ccccc4)c3cc21	4.9	27
Cc1nc2cc3c(cc2[nH]1)c(=O)n(C)c(=O)n3CC(C)C	36	> 50
CC(C)Cn1c(=O)n(C)c(=O)c2c3c(ccc21)ncn3Cc1ccccc1	19	14
CC(C)CCn1c(=O)c2nc[nH]c2n(CC(C)C)c1=O	86	17
CC(C)Cn1c(=O)n(C)c(=O)c2c1ncn2Cc1ccccc1	4.4	108
COCc1nc2c(ccc3c2c(=O)n(C)c(=O)n3CC(C)C)[nH]1	54	66
Cc1nc2c(ccc3c2c(=O)n(C)c(=O)n3CC(C)C)[nH]1	15	> 25
CC(C)Cn1c(=O)n(C)c(=O)c2cc3[nH]cnc3cc21	40	89
CC(C)Cn1c(=O)n(C)c(=O)c2c3nc[nH]c3ccc21	8.4	18
COCc1nc2cc3c(=O)n(C)c(=O)n(CC(C)C)c3cc2[nH]1	36	> 50
CC(C)Cn1c(=O)n(C)c(=O)c2cc3[nH]c(C(C)(C)C)nc3cc21	41	> 50
CC(C)Cn1c(=O)n(C)c(=O)c2c3ncn(Cc4ccccc4)c3ccc21	20	13
CC(C)Cn1c(=O)n(C)c(=O)c2c3nc(C(C)(C)C)[nH]c3ccc21	> 50	44
